Source: article PMC9704493 (RSC Advances, 2022)
Read-outs that look alike come from different tables or passages of the source.

What was measured:
Format in all cases: cell-based, human
[1] = system: MCF-7 breast cancer cells; test: MTT cell viability assay, MCF-7; settings: for Selectivity indices (SI), MCF-7: MCF-7 versus MRC-5 fibroblasts
Outline: (§1)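 Cells were seeded at 3 × 10^3 per well and grown for 24 h at 37 °C/5% CO2. A T0 plate was read at dosing and the others after 72 h. MTT (5 mg mL−1 in PBS) was added for 2.5 h, formazan dissolved in DMSO, and absorbance read at 550 nm. GI50 was interpolated, in triplicate. SI compares MRC-5 with cancer-line activity.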

[2] = system: HCT-116 colorectal carcinoma cells; test: MTT cell viability assay, HCT-116; settings: for Selectivity indices (SI), HCT-116: HCT-116 versus MRC-5 fibroblasts
Outline: as §1

MRC-5 fibroblasts = test: MTT cell viability assay, MRC-5 normal fibroblasts; settings: for GI50: read-out: GI50 values (M) mean ± SD, MRC-5
Outline: as §1

[3] = Homo sapiens, MCF7, 72 h, read-out: GI50 values (M) mean ± SD, MCF-7
[4] = Homo sapiens, HCT-116, 72 h, read-out: GI50 values (M) mean ± SD, HCT-116
[5] = read-out: GI50 values (M) mean ± SD, MCF-7, MTT, 72 h exposure
[6] = read-out: GI50 values (M) mean ± SD, HCT-116, MTT, 72 h exposure
[7] = Homo sapiens, MCF7, 72 h, read-out: GI50 values (µM) mean ±SD, MCF-7

| Compound | GI50 [1, 3] [M] | Selectivity indices (SI), MCF-7 [1] | Selectivity indices (SI), HCT-116 [2] | GI50 [2, 4] [M] | GI50 (MRC-5 fibroblasts; Homo sapiens, MRC5, 72 h) [M] | GI50 [1, 5] [M] | GI50 [2, 6] [M] | GI50 (MRC-5 fibroblasts; MTT, 72 h exposure) [M] | GI50 [1, 7] [M] | fold reduction in potency against HCT-116 cells ([2]; relative to its potency against MCF-7 cells) [fold] | GI50 ([2]; Homo sapiens, HCT-116, 72 h, read-out: GI50 values (µM) mean ±SD, HCT-116) [M] | fold increase in activity against HCT-116 cells ([2]; relative to compound 3j) [fold] | GI50 values (µM) mean ±SD, MRC-5 (MRC-5 fibroblasts; MTT, 72 h exposure) |
| --- | --- | --- | --- | --- | --- | --- | --- | --- | --- | --- | --- | --- | --- |
| N#Cc1ccc(-c2csc(NN=Cc3c(O)cc(O)cc3O)n2)cc1 [Compound 3x, 2-(2-(2,4,6-Trihydroxybenzylidene)hydrazinyl)-4-(4-cyanophenyl) thiazole] | 2.3e-06 ± 3e-07 | 6.9 | 3.4 | 4.7e-06 ± 3e-07 | 1.58e-05 ± 5e-07 |  |  |  |  |  |  |  |  |
| COc1ccc(C=NNc2nc(-c3ccc(C#N)cc3)cs2)c(C)c1 [Compound 3k, 2-(2-(4-Methoxy-2-methylbenzylidene) hydrazinyl)-4-(4-cyanophenyl) thiazole] | 3.68e-05 ± 2.7e-06 | 0.4 | 0.4 | 3.7e-05 ± 9e-07 | 1.61e-05 ± 2e-07 |  |  |  |  |  |  |  |  |
| COc1cc(C=NNc2nc(-c3ccc(C#N)cc3)cs2)cc(OC)c1 [Compound 3o, 2-(2-(3,5-Dimethoxybenzylidene)hydrazinyl)-4-(4-cyanophenyl) thiazole] | 4.78e-05 ± 1.1e-06 | 0.4 | 0.5 | 3.56e-05 ± 1.1e-06 | 1.65e-05 ± 5e-07 |  |  |  |  |  |  |  |  |
| N.N.[Cl][Pt][Cl] [cisplatin, reference compound] |  | 1.3 | 0.9 |  |  | 7.5e-06 ± 7e-07 | 9.8e-06 ± 2e-07 | 9.7e-06 ± 4e-07 |  |  |  |  |  |
| N#Cc1ccc(-c2csc(NN=Cc3ccc(Cl)c(Cl)c3)n2)cc1 [Compound 3u, 2-(2-(3,4-Dichlorobenzylidene)hydrazinyl)-4-(4-cyanophenyl) thiazole] | 1.28e-05 ± 7e-07 | 2.4 | 1.1 | 2.72e-05 ± 5e-07 | 3.04e-05 ± 2e-07 |  |  |  |  |  |  |  |  |
| 2-(2-(1-(4-Fluorophenyl)ethylidene)hydrazinyl)-4-(4-cyanophenyl) thiazole [Compound 3e] |  | 1.6 | 6.5 |  |  | 2.85e-05 ± 8e-07 | 6.9e-06 ± 2e-07 | 4.47e-05 ± 2e-07 |  |  |  |  |  |
| N#Cc1ccc(-c2csc(N/N=C/c3cccc(I)c3)n2)cc1 [d] | 2.3e-06 ± 2e-07 |  |  | 1.13e-05 ± 7e-07 | 3.49e-05 ± 3e-07 |  |  |  |  |  |  |  |  |
| Cc1nc(C=NNc2nc(-c3ccc(C#N)cc3)cs2)sc1C [3d′, 2-(2-((4,5-Dimethylthiazol-2-yl)methylene) hydrazinyl)-4-(4-cyanophenyl) thiazole] | 9e-06 ± 1.2e-06 | 2.5 | 5.1 | 4.4e-06 ± 2e-07 | 2.25e-05 ± 2e-06 |  |  |  |  |  |  |  |  |
| CCOc1cc(C=NNc2nc(-c3ccc(C#N)cc3)cs2)ccc1O [Compound 3s, 2-(2-(3-Ethoxy-4-hydroxybenzylidene) hydrazinyl)-4-(4-cyanophenyl) thiazole] | 7.3e-06 ± 8e-07 | 2.5 | 2.2 | 8.4e-06 ± 6e-07 | 1.81e-05 ± 4e-07 |  |  |  |  |  |  |  |  |
| Cc1ccc(C)c(C=NNc2nc(-c3ccc(C#N)cc3)cs2)c1 [Compound 3i, 2-(2-(2,5-Dimethylbenzylidene)hydrazinyl)-4-(4-cyanophenyl) thiazole] | 7.1e-06 ± 3e-07 | 0.9 | 0.8 | 8e-06 ± 3e-07 | 6.2e-06 ± 4e-07 |  |  |  |  |  |  |  |  |
| COc1ccc(OC)c(C=NNc2nc(-c3ccc(C#N)cc3)cs2)c1 [Compound 3j, 2-(2-(2,5-Dimethoxybenzylidene)hydrazinyl)-4-(4-cyanophenyl) thiazole] | 3.7e-06 ± 4e-07 | 6.1 | 3.3 | 6.9e-06 ± 2.5e-06 | 2.25e-05 ± 1e-07 |  |  |  |  |  |  |  |  |
| N#Cc1ccc(-c2csc(NN=Cc3ccc(C(F)(F)F)cc3C(F)(F)F)n2)cc1 [Compound 3m, 2-(2-(2,4-Bis-(trifluoromethyl)benzylidene) hydrazinyl)-4-(4-cyanophenyl) thiazole] | 2e-06 ± 8e-07 | 8.3 | 3.5 | 4.7e-06 ± 1.3e-06 | 1.65e-05 ± 6e-07 |  |  |  |  |  |  |  |  |
| Cc1cc(C)c(C=NNc2nc(-c3ccc(C#N)cc3)cs2)c(C)c1 [Compound 3v, 2-(2-(2,4,6-Trimethylbenzylidene)hydrazinyl)-4-(4-cyanophenyl) thiazole] | 4.2e-06 ± 6e-07 | 2.7 | 2.8 | 4e-06 ± 1e-06 | 1.12e-05 ± 3e-07 |  |  |  |  |  |  |  |  |
| N#Cc1ccc(-c2csc(NN=Cc3cc(Br)cc([N+](=O)[O-])c3)n2)cc1 [Compound 3r, 2-(2-(3-Bromo-5-nitrobenzylidene)hydrazinyl)-4-(4-cyanophenyl) thiazole] | 4.1e-06 ± 4e-07 | 3 | 4.1 | 3e-06 ± 1e-06 | 1.22e-05 ± 6e-07 |  |  |  |  |  |  |  |  |
| N#Cc1ccc(-c2csc(NN=Cc3cccc(I)c3)n2)cc1 [Compound 3d, 2-(2-(3-Iodobenzylidene)hydrazinyl)-4-(4-cyanophenyl) thiazole] |  |  |  |  |  |  |  |  | 2.3e-06 | 5 |  |  |  |
| N#Cc1ccc(-c2csc(NN=Cc3c(F)cc(F)cc3F)n2)cc1 [Compound 3w, 2-(2-(2,4,6-Trifluorobenzylidene)hydrazinyl)-4-(4-cyanophenyl) thiazole] | 7e-06 ± 2e-07 | 0.2 | 0.7 | 1.5e-06 ± 8e-07 | 1.1e-06 ± 5e-07 |  |  |  |  |  |  |  |  |
| COc1cc(C=NNc2nc(-c3ccc(C#N)cc3)cs2)cc(OC)c1OC [Compound 3y, 2-(2-(3,4,5-Trimethoxybenzylidene)hydrazinyl)-4-(4-cyanophenyl) thiazole] | 2.7e-06 ± 1e-07 | 8.7 | 14.6 | 1.6e-06 ± 4e-07 | 2.34e-05 ± 3e-07 |  |  |  |  |  |  |  |  |
| N#Cc1ccc(-c2csc(NN=Cc3cc(Cl)ccc3O)n2)cc1 [Compound 3g, 2-(2-(5-Chloro-2-hydroxybenzylidene) hydrazinyl)-4-(4-cyanophenyl) thiazole] | 4.1e-06 ± 4e-07 | 4.1 | 1.7 | 9.7e-06 ± 4e-07 | 1.68e-05 ± 7e-07 |  |  |  |  |  |  |  |  |
| N#Cc1ccc(-c2csc(N/N=C/c3ccccc3F)n2)cc1 [a] | 3.4e-06 ± 1e-06 |  |  | 3.1e-06 ± 1.5e-06 | 1.66e-05 ± 1e-07 |  |  |  |  |  |  |  |  |
| N#Cc1ccc(-c2csc(NN=Cc3cc(Br)cs3)n2)cc1 [3c′, 2-(2-((4-Bromothiophen-2-yl)methylene)hydrazinyl)-4-(4-cyanophenyl) thiazole] | 4.3e-06 ± 3e-07 | 1.8 | 1.2 | 6.2e-06 ± 5e-07 | 7.6e-06 ± 1e-07 |  |  |  |  |  |  |  |  |
| N#Cc1ccc(-c2csc(NN=Cc3cccc(F)c3)n2)cc1 [Compound 3b, 2-(2-(3-Fluorobenzylidene)hydrazinyl)-4-(4-cyanophenyl) thiazole] |  |  |  |  |  |  |  |  | 3.66e-05 |  | 2.2e-06 |  |  |
| N#Cc1ccc(-c2csc(N/N=C/c3cccc(F)c3)n2)cc1 [b] | 3.66e-05 ± 1.4e-06 |  |  | 2.2e-06 ± 5e-07 | 1.68e-05 ± 5e-07 |  |  |  |  |  |  |  |  |
| N#Cc1ccc(-c2csc(NN=Cc3cc(F)cc(Br)c3)n2)cc1 [Compound 3p, 2-(2-(3-Bromo-5-fluorobenzylidene)hydrazinyl)-4-(4-cyanophenyl) thiazole] | 7.3e-06 ± 2e-07 | 2.4 | 2.2 | 8.1e-06 ± 2e-07 | 1.77e-05 ± 7e-07 |  |  |  |  |  |  |  |  |
| COc1cc(OC)c(OC)cc1C=NNc1nc(-c2ccc(C#N)cc2)cs1 [Compound 3z, 2-(2-(2,4,5-Trimethoxybenzylidene)hydrazinyl)-4-(4-cyanophenyl) thiazole] | 2.5e-06 ± 2e-07 | 8.7 | 11.5 | 1.9e-06 ± 5e-07 | 2.18e-05 ± 2e-07 |  |  |  |  |  |  | 3.5 |  |
| COc1ccc(C=NNc2nc(-c3ccc(C#N)cc3)cs2)c(OC)c1 [Compound 3l, 2-(2-(2,4-Dimethoxybenzylidene)hydrazinyl)-4-(4-cyanophenyl) thiazole] | 9.2e-06 ± 4e-07 | 3.3 | 3.6 | 8.4e-06 ± 9e-07 | 3.01e-05 ± 6e-07 |  |  |  |  |  |  |  | no significant activity |
